Source: PubChem
HCV NS3 hel inh: blocks Hepatitis C virus NS3 helicase unwinding; NS3 helicase DNA unwinding, Cy5 molecular beacon fluorescence; inhibition, % at 10.9 µM; 290,000 compounds, 0.56% hits; AID 1800;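 active = inhibition above the mean of all tested compounds plus 3 SD, set per campaign, cut at about 35% in these data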;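 note: 0% = DMSO wells and 100% = thioflavine S control wells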
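Measured by: Cy5 fluorescence, 0 and 60 min reads / Assay system: NS3 helicase fragment of HCV / Control set: low DMSO, high thioflavine S at 110 µM / Times: 1 h reaction at 25 °C, ATP-initiated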
core dimer inh: blocks dimerization of HCV core protein | AID 1899 | 300,000 compounds, 0.33% hits | inhibition, % at 5 µM | TR-FRET GST/Flag-core106 dimerization, 1536-well;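 active = inhibition above the mean of all tested compounds plus 3 SD, set per screening campaign, cut at about 45% in these data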
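Assay system: tagged HCV core106 pair (GST and Flag); medium: KF-containing HEPES buffer, pH 7.45, DTT, CHAPS, BSA; also added: Eu donor and XL665 acceptor anti-tag antibodies; dosing: 5 µM single dose; timing: compound-protein-antibody incubation 4 h at 22.5 °C; signal: TR-FRET 671 and 617 nm emission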
IMP-1 inhibitor: blocks Pseudomonas aeruginosa IMP-1 metallo-beta-lactamase; purified IMP-1, nitrocefin hydrolysis, epi-absorbance fluorescence; inhibition, % at 5.6 µM; 290,000 compounds, 0.45% hits;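 active = inhibition above the mean plus 3 SD of all compounds in the same screening run, cut at about 4.5% in these data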;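 note: 0% = IMP-1 with DMSO and 100% = DMSO wells lacking enzyme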
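assay system = purified recombinant IMP-1 metallo-beta-lactamase enzyme | schedule = 15 min preincubation plus 25 min reaction at 25 °C | signal = Epi-absorbance fluorescence, 480 nm excitation, 530 nm emission | read-out basis = percent inhibition from optical density relative to buffer-blank wells | controls = IMP-1 with DMSO as 0%, enzyme-free DMSO as 100%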
PHOSPHO1 inh: blocks human PHOSPHO1 phosphatase activity. inhibition, % at 13.3 µM. recombinant PHOSPHO1, absorbance phosphatase assay. AID 1565. Q8TCT1. 290,000 compounds, 1.1% hits; in the data active = inhibition above about 60%
Target sequence (Q8TCT1 whole entry, looked up): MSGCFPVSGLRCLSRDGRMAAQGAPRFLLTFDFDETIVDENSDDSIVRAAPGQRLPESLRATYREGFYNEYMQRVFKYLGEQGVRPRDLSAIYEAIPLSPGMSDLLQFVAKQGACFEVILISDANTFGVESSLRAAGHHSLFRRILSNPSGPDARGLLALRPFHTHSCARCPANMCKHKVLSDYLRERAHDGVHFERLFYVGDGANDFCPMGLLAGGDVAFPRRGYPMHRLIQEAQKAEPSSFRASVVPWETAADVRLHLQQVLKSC
UBC9 SUMO inh: inhibitors of human SUMOylation (UBC9); P63279; HTRF SUMOylation assay, SAE1/SAE2 + UBC9, in vitro; inhibition, % at 35 µM; 290,000 compounds, 0.36% hits; in the data active = inhibition above about 50%, passing the limit was not always enough
Target sequence (P63279 whole entry, looked up): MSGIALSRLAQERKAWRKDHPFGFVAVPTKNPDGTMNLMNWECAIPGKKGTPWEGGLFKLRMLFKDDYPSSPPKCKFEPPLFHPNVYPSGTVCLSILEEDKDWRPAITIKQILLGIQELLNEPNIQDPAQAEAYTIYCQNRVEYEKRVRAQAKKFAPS
VIM-2 inhibitor: inhibitors of Pseudomonas aeruginosa VIM-2 metallo-beta-lactamase | 290,000 compounds, 0.89% hits | inhibition, % at 5.6 µM | purified VIM-2, nitrocefin hydrolysis, epi-absorbance fluorescence;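 active = inhibition above the mean of all tested compounds plus 3 SD, cutoff set per screening run, cut at about 7.5% in these data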;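 note: red hydrolysis product quenches plate fluorescence so inhibitors raise well fluorescence; 0% = enzyme with DMSO and 100% = DMSO without enzyme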
Numbers without * were called inactive; nt = no result given. Most compounds without a hit are left out; they make up all but 3.1% or so of the library.

SMILES	HCV NS3 hel inh	core dimer inh	IMP-1 inhibitor	PHOSPHO1 inh	UBC9 SUMO inh	VIM-2 inhibitor
Oc1ccccc1CNc1cnc2ccccc2c1	-7.6	-4.1	-3.6	8.7	3.7	0.4
O=C(CN1CCOCC1)NNc1c2ccccc2nc2ccccc12	16.2	-10.2	-0.5	27.7	1.4	0.3
Cc1ccc2[nH]c3c(c2c1)CN(C(=O)CN1CCCc2ccccc21)CC3	-8.6	5.5	-1.6	69.9*	nt	-2.3
Cc1cc(C(=O)CSc2nnc(N)s2)c(C)n1CCc1ccc(Cl)cc1	1.0	6.3	0.5	73.7*	8.7	-2.1
COc1ccccc1CNC(=O)CCC(=O)n1ncc2cc(C)ccc21	9.2	-3.1	-1.3	28.1	-13.1	-0.1
Cc1cc(OCC(=O)Nc2ccc(CN3CCOCC3)cc2)c2c(C)cc(=O)oc2c1	-5.6	-1.1	1.2	18.1	23.1	3.7
Cc1ccccc1NC1=C/C(=N\S(=O)(=O)c2ccc(C(=O)O)cc2)c2ccccc2C1=O	7.1	20.6	-0.6	39.1	88.5*	0.0
O=C(CC12CC3CC(CC(C3)C1)C2)NCc1ccc(F)cc1	0.4	4.2	-2.3	8.5	11.8	-1.4
FC(F)(F)c1ccc(Cl)c(-n2c(-c3ccco3)n[nH]c2=S)c1	4.8	nt	-5.4	-110.6	-2.2	-2.1
Cc1cccc(/N=C/c2sc3ccccc3c2O)n1	8.9	-20.6	0.5	37.7	9.8	3.1
O=C(N/C(=C\c1ccc(Br)cc1)C(=O)N1CCOCC1)c1ccc([N+](=O)[O-])cc1	-1.8	7.4	-2.0	30.4	7.8	-3.8
CC(=O)c1cc(CN2CCC(n3nccc3NC(=O)c3ccccc3)CC2)cs1	-1.0	7.3	-2.7	24.0	12.5	-2.6
C/C(=N\NC(=O)c1cc(O)ccc1O)c1cccc(NC(=O)c2cccc(Cl)c2)c1	23.7	-6.7	-0.7	17.8	14.6	-2.7
CCCCN(C(=O)C1CC(=O)N(c2ccc(OC)cc2OC)C1)c1c(N)n(CC(C)C)c(=O)[nH]c1=O (stereo unspecified)	1.9	2.1	-3.1	-0.3	12.4	-5.3
Cc1n[nH]c(=S)n(NC(=O)/C=C/C(=O)Nn2c(=S)[nH]nc(C)c2=O)c1=O	2.2	nt	1.4	26.0	99.0*	-1.9
COCC(C)n1c(C)cc(C(=O)CSc2nnc(N)s2)c1C (stereo unspecified)	8.8	17.4	-4.5	99.2*	4.7	-3.9
CC(=O)Nc1ccc(C(=S)NCc2ccco2)cc1	-4.2	2.4	-0.5	94.5*	39.6	-2.1
COC(=O)C1CN(C(=O)C(C)Oc2ccccc2Cl)c2ccccc2O1 (stereo unspecified)	1.0	2.1	-0.6	15.9	0.3	1.4
Cc1c(NC(=O)C(C)OC(=O)c2cc(Cl)ccc2O)c(=O)n(-c2ccccc2)n1C (stereo unspecified)	1.4	-2.9	-2.3	37.6	-4.9	-1.6
O=C(NCc1ccco1)c1cccn2c(=O)c3cc4ccccc4cc3nc12	-29.1	nt	-3.1	100.1*	77.8*	3.5
CCCc1cc(NCCCO)n2c(nc3ccccc32)c1C#N	14.1	-2.0	0.1	27.3	21.9	10.2*
Cc1c(-n2c(-c3ccccc3Cl)n[nH]c2=S)c(=O)n(-c2ccccc2)n1C	3.0	-3.3	-4.8	-75.1	4.2	74.0*
CCCCCCc1c(C)c2ccc(OCC(=O)N[C@@H](Cc3ccccc3)C(=O)O)cc2oc1=O	-44.9	8.8	-3.2	7.9	38.2	-3.8
CC1=NN(C(=S)Nc2ccccc2)C(c2ccccc2)C1 (stereo unspecified)	-3.5	1.8	-2.6	-41.5	4.1	-2.6
N#CCCN(C(=O)c1ccc2c(=O)n3c(nc2c1)CCCCC3)c1ccccc1	2.4	7.2	-1.0	64.0*	nt	-5.2
SMILES	HCV NS3 hel inh	core dimer inh	IMP-1 inhibitor	PHOSPHO1 inh	UBC9 SUMO inh	VIM-2 inhibitor
CN(C)CCCNC(=S)N1CCn2c(nc3ccccc32)C1	-8.1	-3.7	-1.7	-17.3	-2.9	-2.3
CC1CCN(C(=O)COC(=O)Cc2ccc(Br)cc2)CC1	-2.7	7.6	-3.4	23.3	19.6	-2.1
CCOC(=O)C(NC=O)(NC(C)(C)C)C(=O)OCC	-4.6	-2.3	4.8*	3.6	12.7	-1.6
Cc1c(CCC(=O)NCCCn2ccnc2)c(=O)oc2c(C)c3occ(C(C)(C)C)c3cc12	8.3	-5.0	0.8	34.4	2.6	8.1*
O=c1[nH]c(=O)n(Cc2ccccc2)c2c1CCC2	4.3	-7.9	5.0*	-5.7	5.6	1.0
N#Cc1c(N)sc2c1CCCCCC2	10.6	-1.7	-3.4	79.5*	7.4	-1.8
O=C1CSC2(CCCCC2)N1CCO	-1.4	-1.8	5.6*	-12.0	20.1	-0.3
COc1ccc(NS(=O)(=O)c2ccc(N3CCCC3)c(NC(=S)Nc3cccc(S(=O)(=O)N(C)C)c3)c2)cc1	-2.2	23.2	-0.5	64.5*	6.8	-0.8
O=C(COC(=O)c1cc([N+](=O)[O-])ccc1NCc1ccccc1)NC1CCCc2ccccc21 (stereo unspecified)	4.5	58.5*	-1.1	23.3	17.1	-3.2
O=C(CN1C(=O)NC2(CCSC2)C1=O)N1CCN(c2ccc(F)cc2)CC1 (stereo unspecified)	-2.2	-3.6	0.8	99.0*	2.0	-0.2
N#CC(C#N)=C1NC(N)=C(C#N)C(c2ccccc2)=C1C#N	10.1	21.7	22.7*	-102.1	16.2	-1.7
CC(=O)Nc1ccc(S(=O)(=O)NC2=C(N3CCN(Cc4ccccc4)CC3)C(=O)c3ccccc3C2=O)cc1	3.8	-15.8	-5.3	64.4*	29.4	-1.8
Cc1c(C)c2ccc(OC(C)C(=O)NCCCN3CCOCC3)c(C)c2oc1=O (stereo unspecified)	2.4	2.5	0.7	23.9	12.7	8.6*
CCN1Cc2c(/C=C/c3ccccc3)nc3ccc(OC)cc3c2N(c2cccc(Cl)c2)C1	-24.6	16.1	0.9	-4.4	36.9	-0.9
CCOC(=O)C1C(C)=C(Nc2ccc(OC)cc2)C(=O)N1c1ccc(OC)cc1 (stereo unspecified)	3.3	1.6	-4.5	-4.0	7.7	-0.8
Cc1nc(SCC(=O)Nc2ccccc2)c2oc3ccccc3c2n1	1.2	-8.1	1.3	22.9	9.3	-2.7
CCC(C)NC(=O)c1ccccc1SC (stereo unspecified)	8.3	1.3	-0.7	42.1	2.5	2.0
CC(C)(C)NCC(O)CON=C1c2ccccc2-c2ccccc21 (stereo unspecified)	-37.3	-5.6	1.2	-17.9	4.4	7.8*
Cn1c2ccccc2c2cnn(CC(=O)Nc3ccc(Cl)cc3)c(=O)c21	-5.1	7.0	-1.0	27.3	51.9*	1.0
Cc1cc(-c2n[nH]c(=S)n2-c2ccccc2C)cs1	-10.5	2.8	-2.8	-26.5	12.3	10.6*
CN(C(=O)c1ccccc1Cl)c1ccccc1C(=O)NCc1ccccc1	7.8	-24.2	-3.7	61.0*	8.4	-2.0
Cc1oc2c(C)c3oc(=O)c(CCC(=O)NCCCN4CCCC4=O)c(C)c3cc2c1C	-8.2	2.8	-0.4	23.9	21.7	-1.2
CCc1cc(=O)oc2c(C)c(OC(C)C(=O)NCCCN3CCOCC3)ccc12 (stereo unspecified)	6.3	-4.3	-2.1	45.3	15.5	4.1
O=C1NC(=S)S/C1=C/c1ccc(N2CCOCC2)o1	17.5	-59.8	-3.2	85.8*	27.8	-4.5
